This note sets out measurements from ChEMBL document CHEMBL1136986, “Identification of anxiolytic/nonsedative agents among indol-3-ylglyoxylamides acting as functionally selective agonists at the gamma-aminobutyric acid-A (GABAA) alpha2 benzodiazepine receptor” (J Med Chem, 2009).

Structures are written as SMILES. Active and inactive are the calls of the source. The rule behind the calls is not given here.

In series [1] the target is Gamma-aminobutyric acid receptor subunit alpha-2 (Rattus norvegicus, UniProt P18508+P23576+P63138). Briefly: Displacement of [3H]flumazenil from rat GABA-A alpha-2-beta-2-gamma-2 receptor expressed in HEK293 cells. Type of series: cell-based. In outline:
(§1)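 HEK293 membranes expressing rat α1β2γ2, α2β2γ2 or α5β3γ2, made in 10 mM potassium phosphate pH 7.4 (48000g, 4 °C) and resuspended with 100 mM KCl. Ki is mean ± SEM of three determinations in triplicate.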

The subject of series [2] is Mus musculus. Briefly: Anxiolytic effect in CD1 mouse assessed as increase in time spent in white compartment at 20 mg/kg, ip by light/dark box test. Format: functional, organism-based. Set-up: dose 20 mg/kg. In a few lines:
(§2)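 Male CD-1 mice (35-40 g), acclimatized 4 weeks to a reversed light cycle. […] Testing started 1 h later, with mouse placed in the lit chamber for a 5 min videotaped session.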

Series [3] has as its system Mus musculus. As to the kind of experiment: Anxiolytic effect in CD1 mouse assessed as increase in number of transfers from lit to the dark area at 20 mg/kg, ip by light/dark box test. Type of series: functional, organism-based. On the set-up: dose 20 mg/kg. In a few lines:
as §2

Series [4] can be described thus: Displacement of [3H]flumazenil from Benzodiazepine receptor in bovine cerebral cortex membrane. Type of series: cell membranes, Bos taurus. In general terms: In a radioligand displacement assay an active substance lowers the binding of a labelled ligand.
The test system of series [5] is Mus musculus. Briefly: Toxicity in CD1 mouse assessed as sedative effect at 20 mg/kg, ip by light/dark box test. Format: organism-based. Set-up: dose 20 mg/kg, route intraperitoneal. To be noted: in vivo. In a few lines:
as §2

For series [6], the target named is GABA-A receptor; alpha-1/beta-2/gamma-2 (Rattus norvegicus) (UniProt P18508+P62813+P63138). Briefly: Agonist activity at rat GABA-A alpha-1-beta-2-gamma-2 receptor expressed in HEK293 cells assessed as increase in 36Cl- influx. Type of series: functional, cell-based. In outline: (§3)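 36Cl- uptake in HEK293 cells stably expressing rat α1β2γ2 or α2β2γ2, grown 3 days on polylysine-coated coverslips. Cells washed in HEPES/NaCl buffer pH 7.4, then dipped at room temperature into 36Cl- (2 µCi/mL) with drug, with or without GABA at EC20. Influx stopped after 8 s in ice-cold buffer with 0.1 mM picrotoxin. Result is % increase of EC20 GABA response, ≥5 independent experiments.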

Series [7] has as its target Gamma-aminobutyric acid receptor subunit alpha-2 (Rattus norvegicus) (UniProt P23576). As to the kind of experiment: Agonist activity at rat GABA-A alpha-2-beta-2-gamma-2 receptor expressed in HEK293 cells assessed as increase in 36Cl- influx. Type of series: functional, cell-based. In a few lines:
as §3

The target of series [8] is GABA A receptor alpha-5/beta-3/gamma-2 (Rattus norvegicus) (UniProt P18508+P19969+P63079). As to the kind of experiment: Displacement of [3H]flumazenil from rat GABA-A alpha-5-beta-3-gamma-2 receptor expressed in HEK293 cells at 10 uM. Format: cell-based. In a few lines: (§4)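 HEK293 membranes expressing rat α2β2γ2 or α5β3γ2 incubated with [3H]flumazenil 1-2 nM for 1 h at 4 °C, in 10 mM potassium phosphate pH 7.4 with 100 mM KCl. Compound tested at 10 µM.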

Series [9] has as its target GABA-A receptor; alpha-1/beta-2/gamma-2 (Rattus norvegicus, UniProt P18508+P62813+P63138). As to the kind of experiment: Displacement of [3H]flumazenil from rat GABA-A alpha-1-beta-2-gamma-2 receptor expressed in HEK293 cells. Format: cell-based. In a few lines: as §1
The species entered for series [10] is Bos taurus. Briefly: Displacement of [3H]flumazenil from Benzodiazepine receptor in bovine cerebral cortex membrane at 10 uM. Type of series: cell membranes.
In series [11] the target is GABA A receptor alpha-5/beta-3/gamma-2 (Rattus norvegicus, UniProt P18508+P19969+P63079). Briefly: Displacement of [3H]flumazenil from rat GABA-A alpha-5-beta-3-gamma-2 receptor expressed in HEK293 cells. Type of series: cell-based. In outline: as §1
GABA A receptor alpha-5/beta-3/gamma-2, sequence (P18508 whole entry): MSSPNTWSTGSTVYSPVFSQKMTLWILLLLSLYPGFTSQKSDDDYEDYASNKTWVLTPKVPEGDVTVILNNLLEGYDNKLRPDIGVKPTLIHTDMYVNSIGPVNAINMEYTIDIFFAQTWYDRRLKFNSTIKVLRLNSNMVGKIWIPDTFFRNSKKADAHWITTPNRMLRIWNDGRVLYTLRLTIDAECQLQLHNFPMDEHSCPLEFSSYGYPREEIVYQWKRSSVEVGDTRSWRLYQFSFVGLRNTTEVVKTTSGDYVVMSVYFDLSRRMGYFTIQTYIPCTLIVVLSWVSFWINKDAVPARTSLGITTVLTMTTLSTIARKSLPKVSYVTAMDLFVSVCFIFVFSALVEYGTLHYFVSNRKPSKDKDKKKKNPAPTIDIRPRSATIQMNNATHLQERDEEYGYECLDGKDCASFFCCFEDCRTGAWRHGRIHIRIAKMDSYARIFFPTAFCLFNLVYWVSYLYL
GABA A receptor alpha-5/beta-3/gamma-2, sequence (P19969 whole entry): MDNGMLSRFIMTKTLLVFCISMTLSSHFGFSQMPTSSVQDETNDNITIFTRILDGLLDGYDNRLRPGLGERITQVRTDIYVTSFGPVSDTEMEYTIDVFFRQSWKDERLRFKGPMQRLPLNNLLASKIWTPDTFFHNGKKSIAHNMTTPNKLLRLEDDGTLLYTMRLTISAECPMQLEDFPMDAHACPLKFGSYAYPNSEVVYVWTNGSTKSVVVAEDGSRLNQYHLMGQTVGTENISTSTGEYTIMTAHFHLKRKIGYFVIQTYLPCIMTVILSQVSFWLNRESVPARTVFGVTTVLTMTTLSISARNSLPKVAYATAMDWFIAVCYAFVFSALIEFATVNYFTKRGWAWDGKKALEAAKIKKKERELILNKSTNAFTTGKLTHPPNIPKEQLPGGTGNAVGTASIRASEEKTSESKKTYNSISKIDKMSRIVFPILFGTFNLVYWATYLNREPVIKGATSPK
GABA A receptor alpha-5/beta-3/gamma-2, sequence (P63079 whole entry): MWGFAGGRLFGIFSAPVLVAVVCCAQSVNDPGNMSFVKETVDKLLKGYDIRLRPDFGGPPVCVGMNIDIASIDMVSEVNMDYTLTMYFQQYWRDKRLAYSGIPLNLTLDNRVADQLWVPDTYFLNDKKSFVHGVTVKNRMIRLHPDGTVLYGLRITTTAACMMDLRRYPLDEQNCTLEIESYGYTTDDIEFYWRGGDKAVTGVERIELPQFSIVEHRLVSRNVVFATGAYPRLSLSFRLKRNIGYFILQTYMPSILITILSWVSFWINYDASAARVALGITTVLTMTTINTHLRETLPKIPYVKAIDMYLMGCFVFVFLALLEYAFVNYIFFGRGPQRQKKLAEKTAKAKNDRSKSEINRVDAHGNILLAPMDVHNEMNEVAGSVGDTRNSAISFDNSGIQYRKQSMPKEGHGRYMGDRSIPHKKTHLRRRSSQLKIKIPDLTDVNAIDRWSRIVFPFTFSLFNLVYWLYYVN
The target of series [12] is Gamma-aminobutyric acid receptor subunit alpha-2 (Rattus norvegicus) (UniProt P23576). Briefly: Displacement of [3H]flumazenil from rat GABA-A alpha-2-beta-2-gamma-2 receptor expressed in HEK293 cells at 10 uM. Type of series: cell-based. In outline: as §4
Gamma-aminobutyric acid receptor subunit alpha-2 (Rattus norvegicus), sequence (P23576 whole entry): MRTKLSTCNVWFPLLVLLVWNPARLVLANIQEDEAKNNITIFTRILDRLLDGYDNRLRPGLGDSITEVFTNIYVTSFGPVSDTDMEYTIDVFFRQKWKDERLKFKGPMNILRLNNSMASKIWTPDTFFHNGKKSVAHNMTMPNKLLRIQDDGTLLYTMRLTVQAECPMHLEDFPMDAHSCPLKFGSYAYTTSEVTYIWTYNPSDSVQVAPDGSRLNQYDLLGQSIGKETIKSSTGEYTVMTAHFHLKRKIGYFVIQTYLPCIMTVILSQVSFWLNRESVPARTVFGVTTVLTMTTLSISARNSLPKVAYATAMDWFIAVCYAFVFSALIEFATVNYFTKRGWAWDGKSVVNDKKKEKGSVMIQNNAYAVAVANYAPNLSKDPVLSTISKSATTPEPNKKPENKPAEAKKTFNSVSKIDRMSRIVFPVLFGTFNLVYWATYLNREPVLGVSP
Series [13] deals with Mus musculus. Briefly: Toxicity in CD1 mouse assessed as sedative effect at 1.25 mg/kg, ip by light/dark box test. Set-up: dose 1.25 mg/kg, route intraperitoneal. The conditions noted are these: in vivo. Type of series: organism-based. In a few lines:
(§5)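 Male CD-1 albino mice (35-40 g), acclimatized 4 weeks to reversed 12 h light cycle, dosed ip in 1% carboxymethylcellulose vehicle; 1 h later placed in centre of lit chamber of light/dark box for 5 min, videotaped. Scored time in white compartment, lit/dark transfers, and rearings plus line crossings (activity) expressed per TW; n = 4-6, mean ± SEM versus vehicle.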

Series [14] relates to Mus musculus. Briefly: Anxiolytic effect in CD1 mouse assessed as increase in time spent in white compartment at 1.25 mg/kg, ip by light/dark box test. Type of series: functional, organism-based. Set-up: dose 1.25 mg/kg. In outline:
as §5

Series [15] relates to Mus musculus. As to the kind of experiment: Anxiolytic effect in CD1 mouse assessed as increase in number of transfers from lit to the dark area at 1.25 mg/kg, ip by light/dark box test. Type of series: functional, organism-based. On the set-up: dose 1.25 mg/kg. In outline: as §5

Gamma-aminobutyric acid receptor subunit alpha-2, sequence (P23576 whole entry, one chain of several): as the sequence (P23576 whole entry) above
GABA-A receptor; alpha-1/beta-2/gamma-2, sequence (P18508 whole entry): as the sequence (P18508 whole entry) above
GABA-A receptor; alpha-1/beta-2/gamma-2, sequence (P62813 whole entry): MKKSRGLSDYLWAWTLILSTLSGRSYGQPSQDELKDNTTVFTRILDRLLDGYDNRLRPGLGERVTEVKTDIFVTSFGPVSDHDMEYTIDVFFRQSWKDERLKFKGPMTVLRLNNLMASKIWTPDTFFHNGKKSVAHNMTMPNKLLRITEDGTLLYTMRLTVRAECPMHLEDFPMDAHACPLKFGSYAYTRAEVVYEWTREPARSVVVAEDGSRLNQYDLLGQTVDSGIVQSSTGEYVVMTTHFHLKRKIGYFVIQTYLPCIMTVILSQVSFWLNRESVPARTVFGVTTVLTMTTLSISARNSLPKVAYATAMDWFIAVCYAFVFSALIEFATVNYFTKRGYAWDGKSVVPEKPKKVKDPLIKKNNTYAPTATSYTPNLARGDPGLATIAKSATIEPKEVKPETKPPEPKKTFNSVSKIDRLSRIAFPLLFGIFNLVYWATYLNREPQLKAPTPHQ
GABA-A receptor; alpha-1/beta-2/gamma-2, sequence (P63138 whole entry): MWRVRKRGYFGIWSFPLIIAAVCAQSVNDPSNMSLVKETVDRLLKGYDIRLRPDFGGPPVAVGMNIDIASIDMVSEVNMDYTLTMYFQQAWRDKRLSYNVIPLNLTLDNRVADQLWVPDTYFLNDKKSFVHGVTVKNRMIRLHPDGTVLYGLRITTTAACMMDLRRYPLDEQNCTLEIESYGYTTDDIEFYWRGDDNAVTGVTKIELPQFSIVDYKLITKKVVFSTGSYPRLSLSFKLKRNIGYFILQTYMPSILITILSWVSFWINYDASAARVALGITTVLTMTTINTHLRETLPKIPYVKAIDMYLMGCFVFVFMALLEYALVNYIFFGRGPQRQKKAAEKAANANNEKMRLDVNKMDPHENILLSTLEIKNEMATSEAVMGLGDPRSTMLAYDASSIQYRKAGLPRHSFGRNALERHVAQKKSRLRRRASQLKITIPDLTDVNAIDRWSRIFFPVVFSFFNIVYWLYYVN

In general, Ki refers to a dissociation constant, usually derived from enzyme kinetics or from competition with a known ligand. Low values mean tighter binding, high ones weaker binding. Consider `C[C@@H](NC(=O)C(=O)c1c[nH]c2ccc([N+](=O)[O-])cc12)c1ccccc1`, for which the figures for the Ki in series [1] and in series [4] were 0.121 µM and 0.017 µM, respectively. Besides, the result in series [2] and in series [3] was Active. The Activity result in [5] was “Non-toxic”; in [6] it was 35%; in series [7], 79%.

Take `O=C(N[C@@H]1CCc2ccccc21)C(=O)c1c[nH]c2ccc([N+](=O)[O-])cc12`: the Ki was found to be 0.085 µM in series [1] and 0.028 µM in series [4]. Moreover, the outcome in series [2] and in series [3] was inactive. The figures for the Activity in series [6] and in [7] were 1% and 48%, respectively.

Usually inhibition stands for the percentage by which the read-out fell short of the control. Read a high inhibition as a strong effect. `COc1ccc2c(c1)CCC2NC(=O)C(=O)c1c[nH]c2ccccc12` (racemic): in [8], the inhibition was determined as 28%. Besides, the inhibition constant (Ki) in series [1] was determined as 0.69 µM; in [4], 0.636 µM; in [9], 0.246 µM.

`O=C(NC1CCc2cc([N+](=O)[O-])ccc21)C(=O)c1c[nH]c2ccccc12` (racemic) showed an inhibition in series [10] of 47%.

Take `O=C(NCc1ccc(F)cc1)C(=O)c1c[nH]c2ccccc12`: the Ki was 0.118 µM in series [1], 0.052 µM in [4], 0.163 µM in series [11] and 0.245 µM in [9]. Besides, the outcome in [2] and in series [3] was Active. Besides, the values for the Activity result in series [5], in series [6] and in series [7] were “Non-toxic”, 11% and 85%, respectively.

Take `O=C(NC1CCc2cc([N+](=O)[O-])ccc21)C(=O)c1c[nH]c2ccc([N+](=O)[O-])cc12` (racemic): the inhibition constant (Ki) was 0.513 µM in series [1], 0.178 µM in [4], 0.749 µM in series [11] and 0.2 µM in series [9].

With `O=C(NC1CCc2cc(F)ccc21)C(=O)c1c[nH]c2ccccc12` (racemic), the inhibition was 29% in series [12] and 44% in series [8]. Moreover, the values for the Ki in [4] and in series [9] were 2.16 µM and 2.05 µM, respectively.

As for `O=C(NC1CCc2cc(F)ccc21)C(=O)c1c[nH]c2ccc([N+](=O)[O-])cc12` (racemic), the inhibition constant (Ki) in series [1] is 0.81 µM; in [4] it was 0.3 µM; in [11], 1.42 µM; in series [9], 0.195 µM.

In turn, `Cc1ccc(-c2nc3ccc(C)cn3c2CC(=O)N(C)C)cc1` [ZOLPIDEM] registered an inhibition constant Ki in series [4] of 0.051 µM.

As for `O=C(N[C@@H]1CCc2ccccc21)C(=O)c1c[nH]c2ccccc12`, the Ki in series [1] was found to be 3.1 µM; in series [4], 0.675 µM.

Compound `O=C(NCc1ccc(F)cc1)C(=O)c1c[nH]c2ccc([N+](=O)[O-])cc12` registered an inhibition in [10] of 24%.

`O=C(NCc1ccccc1)C(=O)c1c[nH]c2ccc([N+](=O)[O-])cc12`: the affinity in [4] corresponds to a Ki of 0.117 µM.

Take `CN1C(=O)CN=C(c2ccccc2)c2cc(Cl)ccc21` [DIAZEPAM]: the Activity result was “Non-toxic” in [13] and 81% in series [7]. The outcome in series [14] and in series [15] was Active. This compound also returned an inhibition constant (Ki) in [4] of 0.01 µM.

In the case of `O=C(NCc1ccc([N+](=O)[O-])cc1)C(=O)c1c[nH]c2ccccc12`, the Ki in series [1] worked out at 0.21 µM; in series [4] it was 0.021 µM.

On to `Cc1ccc2c(c1)CCC2NC(=O)C(=O)c1c[nH]c2ccccc12` (racemic), for which the inhibition in [10] stood at 15%.

Turning to `O=C(NCc1ccc([N+](=O)[O-])cc1)C(=O)c1c[nH]c2ccc([N+](=O)[O-])cc12`, the Ki in series [1] was found to be 2.98 µM; in series [4], 0.62 µM; in [11], 2.22 µM; in [9], 0.293 µM.

Turning to `COc1ccc(CNC(=O)C(=O)c2c[nH]c3ccccc23)cc1`, in [8], the inhibition was 30%. Also, the inhibition constant (Ki) in [1] was 1.95 µM; in series [4], 0.163 µM; in [9], 0.195 µM.

For the compound `COc1ccc2c(c1)CCC2NC(=O)C(=O)c1c[nH]c2ccc([N+](=O)[O-])cc12` (racemic), the inhibition constant Ki in series [1] came out at 0.231 µM; in series [4], 0.013 µM; in series [11], 0.252 µM; in series [9], 0.028 µM.

Take `C[C@@H](NC(=O)C(=O)c1c[nH]c2ccccc12)c1ccccc1`: the inhibition constant (Ki) in series [1] was 1.55 µM; in series [4], 1.31 µM.

In series [10], `Cc1ccc2c(c1)CCC2NC(=O)C(=O)c1c[nH]c2ccc([N+](=O)[O-])cc12` (racemic) returned an inhibition of 2%.

As for `O=C(NCc1ccccc1)C(=O)c1c[nH]c2ccccc12`, in [4], the Ki was 0.12 µM.

Regarding `COc1ccc(CNC(=O)C(=O)c2c[nH]c3ccc([N+](=O)[O-])cc23)cc1`, the results for the Ki in series [1] and in series [4] were 1.65 µM and 0.053 µM, respectively.
